High-throughput results from PubChem.
Sampled rows, rich in hits. Any-hit rate of the full collection: about 1.8%.
CHRM5 agonist = CHRM5 agonism in calcium assay | CHO-K1 hM5 cells, Fluo-8 calcium fluorescence; 0% DMSO wells, 100% maximal acetylcholine response | activation, % at 3 µM | actives 0.19% (n = 360,000) | AID 624037;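 active = activation above the run's mean over test compounds plus 3 SD, cut at about 23% in these data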;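 also: signal is peak over basal fluorescence ratio across the kinetic read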
Target sequence (P08912 whole entry, looked up): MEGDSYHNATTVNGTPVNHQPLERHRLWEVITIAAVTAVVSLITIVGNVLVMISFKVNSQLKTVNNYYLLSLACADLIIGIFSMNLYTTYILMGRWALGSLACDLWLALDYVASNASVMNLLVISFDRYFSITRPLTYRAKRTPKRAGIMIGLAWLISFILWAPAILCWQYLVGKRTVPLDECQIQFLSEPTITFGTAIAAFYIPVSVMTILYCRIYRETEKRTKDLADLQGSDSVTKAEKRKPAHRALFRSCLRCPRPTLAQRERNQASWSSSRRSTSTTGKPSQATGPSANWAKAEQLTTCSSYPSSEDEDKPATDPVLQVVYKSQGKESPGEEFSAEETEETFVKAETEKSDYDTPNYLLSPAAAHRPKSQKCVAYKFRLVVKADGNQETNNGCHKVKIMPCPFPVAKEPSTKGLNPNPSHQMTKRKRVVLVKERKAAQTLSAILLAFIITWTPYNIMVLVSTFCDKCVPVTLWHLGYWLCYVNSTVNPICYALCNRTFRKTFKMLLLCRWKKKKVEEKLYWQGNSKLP
M5 PAM = potentiates acetylcholine response at human M5 receptor; P08912; CHO-K1 hM5, Fluo-8 calcium, ACh EC20 PAM; 0% = ACh EC20, 100% = ACh EC100; activation, % at 3 µM; actives 0.3% (n = 360,000); AID 624038;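 active = activation above the run cutoff, the mean activation of all test compounds plus 3 SD, cut at about 18% in these data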
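system = human M5 receptor in CHO-K1 cells | reagent = EC20 acetylcholine as agonist stimulus | compound dosing = single-point, 3 µM nominal | incubation = Fluo-8 loading 80 min at 37 °C plus 30 min room temperature | detection = Fluo-8 calcium dye fluorescence, kinetic read | benchmarks = low control EC20 acetylcholine (0%), high control EC100 acetylcholine (100%)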
CHRM4 PAM = potentiates acetylcholine response at human M4 receptor; P08173; CHO-K1 hM4/Gqi5, Fluo-8 calcium fluorescence, ACh EC20; 0% = ACh EC20, 100% = maximal ACh; activation, % at 3 µM; actives 0.4% (n = 360,000); AID 624126;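 active = activation above its plate's cutoff, the mean activation of sample wells plus 3 SD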
CHRM4 agonist = CHRM4 agonism in calcium assay; actives 0.14% (n = 360,000); AID 624127; activation, % at 3 µM; CHO-K1 hM4/Gqi5, Fluo-8 calcium fluorescence; vehicle 0%, full acetylcholine response 100%;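 active = activation above the run mean over all test wells plus 3 SD, cut at about 32% in these data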;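 also: peak over basal fluorescence ratio per well then scaled between controls; 0% = DMSO wells and 100% = acetylcholine at EC100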
M5 antag = antagonists of human muscarinic M5 receptor (CHRM5); P08912; CHO-hM5 cells, Fluo-8 calcium fluorescence, ACh EC80; inhibition, % at 3 µM; actives 0.59% (n = 360,000); AID 624040;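 active = inhibition above a per-plate cutoff, the mean of that plate's test compounds plus 3 SD, cut at about 27% in these data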;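 also: 0% = acetylcholine EC80 with DMSO and 100% = DMSO without agonist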
M4 antag = blocks acetylcholine activation of human M4 receptor. AID 624125. actives 0.73% (n = 360,000). CHO-hM4 cells, ACh EC80, Fluo-8 calcium fluorescence. P08173. inhibition, % at 3 µM;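 active = inhibition above its plate's cutoff, the mean inhibition of sample wells plus 3 SD, cut at about 27% in these data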;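 also: 0% = acetylcholine EC80 with DMSO and 100% = DMSO without agonist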
Starred values were filed as active, the others as inactive.

SMILES	CHRM5 agonist	M5 PAM	CHRM4 PAM	CHRM4 agonist	M5 antag	M4 antag
O=C(Nc1cnn(Cc2ccc(Cl)cc2Cl)c1)c1noc2c1CCCC2	1	-5	-5	5	0	4
COc1ccc(/C(O)=C2\C(=O)C(=O)N(c3cc(C)on3)C2c2ccc(OC)c(OC)c2)cc1OC (stereo unspecified)	-3	0	1	0	2	2
O=C(CCN1CCN(Cc2ccccc2)CC1)Nc1ccc(OCc2ccccc2)cc1	0	-13	-30	20	21	54*
CC1(C(=O)O)CCCN1C(=O)c1ccccc1OC(F)(F)F (stereo unspecified)	1	-3	4	0	-22	-16
COc1ccc(-c2csc(C(C)(O)c3ccccc3)n2)cc1OC (stereo unspecified)	-1	2	6	2	-5	-6
CCCCNC(=O)CSc1nc2ccc(Nc3nc(N4CCOCC4)nc(N4CCOCC4)n3)cc2s1	3	-8	-14	5	12	-4
CCc1nnc(NC(=O)CN2C(=O)NC3(CCCC3)C2=O)s1	1	-4	-2	0	12	8
CN(C)c1ccc2nc3c(=O)[nH]c(=O)nc-3n(CC(O)C(O)C(O)CO)c2c1 (stereo unspecified)	12	1	-12	48*	1	13
O=C(COC(=O)CC1CCCCC1)Nc1c(Cl)cccc1Cl	-2	3	14	2	9	-23
O=C(Nc1ccccc1C(F)(F)F)C(O)(c1ccccc1)C1CCCCC1 (stereo unspecified)	-3	4	10	1	10	-7
CCOC(=O)c1oc2ccc(CNC3CCCCC3)c(Cl)c2c1C	-4	-8	-17	8	-6	55*
COc1cccc(OC(=O)c2cc3ccccc3oc2=O)c1	-4	19*	18*	1	-7	-17
Cc1cc(O)ccc1-c1cc(C(=O)NCc2ccc(F)cc2)[nH]n1	33*	-3	2	15	-12	-24
CC(C)C(=O)N1CCN(c2ccccc2NC(=O)c2ccc(C#N)cc2F)CC1	-3	-2	-3	6	5	6
Cc1ccc(N2CC(O)(c3cccs3)[N+]3=C2CCCC3)cc1 (stereo unspecified)	-15	-31	-27	1	42*	40*
CCn1c(C)c(C(C)=O)c(N2CCCC2)nc1=S	-8	1	-27	0	0	37*
O=C1CC(=C(c2ccccc2)c2ccccc2)C(=O)N1CCCCN1CCN(c2ccccc2)CC1	-8	-20	-25	0	9	34*
NC(=O)c1ccsc1NC(=O)COC(=O)c1c(F)cccc1Cl	8	-21	-5	17	9	4
COC(=O)c1ccccc1NC(=O)N1CCN(Cc2ccco2)CC1	1	-6	4	2	4	-11
O=S(=O)(CCc1nc2ccccc2[nH]1)c1ccc(Cl)cc1	1	1	23*	2	-14	-10
CN(CC(=O)Nc1ccc(C#N)cc1)Cc1ccc(Cl)cc1	-1	-12	-14	3	14	8
O=C1CCCCC1Nc1ccc(Br)cc1 (stereo unspecified)	-2	-6	0	1	4	2
CC(=O)C1=CCC(c2ccc(Cl)c(Cl)c2)N(S(=O)(=O)c2ccc(C)cc2)C1 (stereo unspecified)	-1	-13	-12	5	8	1
COC(=O)c1sc(-c2ccccc2)cc1NC(=O)c1ccc(OC)cc1	-1	9	24*	1	-1	-15
COc1ccccc1N(C)S(=O)(=O)c1ccc(C(=O)OCC(=O)N2CCCCCC2)cc1	0	-6	-5	7	10	-3
SMILES	CHRM5 agonist	M5 PAM	CHRM4 PAM	CHRM4 agonist	M5 antag	M4 antag
CCCOC(=O)c1ccc(Oc2coc3c(CN(CC)CC)c(O)ccc3c2=O)cc1	-10	-9	-20	2	-10	93*
CSc1nc(SCCN(C)C)c2c3c(sc2n1)COC(C)(C)C3	-1	17	7	52*	-7	-14
CC(=O)Nc1c(O)nc(SCC(=O)Nc2cccc(C)c2)[nH]c1=O	4	1	42*	2	1	-3
CCOC(=O)C1CCCN(c2nc3ccccc3nc2C(C#N)C(=O)OC(C)C)C1 (stereo unspecified)	2	4	21*	2	-1	0
O=[N+]([O-])c1ccc(O)c(/C=N/Nc2nn[nH]n2)c1	0	1	24*	4	-3	-5
CCOC(=O)CC[C@H](NC(=O)Cn1cnc(C(=O)Nc2ccc(C)c(C)c2)n1)C(=O)OCC	0	0	11	3	-3	-12
CS(=O)(=O)c1ccccc1-c1nnc(NC(=O)c2ccco2)o1	0	0	-4	0	-3	39*
CC(=O)C[C@H](O)CC(=O)[C@H]1OC(=O)CC/C=C\Cc2ccccc21	4	6	25*	2	-7	-3
Cc1ccc(NC(=S)NCCc2ccccc2)c(C)c1	-7	3	-4	-1	-2	8
CCOC(=O)COc1ccc(S(=O)(=O)N2CCN(c3ccc(OC)cc3)CC2)cc1	-3	-15	-9	14	33*	9
COc1ccc(S(=O)(=O)n2nc(OC(=O)c3ccccc3)cc2N)cc1	-9	2	10	0	2	-2
CC(C)(C)c1cc(CCC(=O)NNC(=O)c2ccncc2)cc(C(C)(C)C)c1O	6	5	8	0	-10	-22
Cn1c(=O)c2c(O)cc(=O)[nH]c2n(-c2ccccc2)c1=O	-2	-5	2	0	2	-1
O=C(NCCCN1CCOCC1)c1ccc2c(=O)n(Cc3cccc(Br)c3)c(=S)[nH]c2c1	0	2	-1	3	14	4
O=C(c1cccc(Oc2ccc([N+](=O)[O-])cc2Cl)c1)N1CCOCC1	-2	-12	-4	1	27*	3
O=C1CCN(Cc2ccccc2)C(=O)N1	2	7	12	1	3	-4
Cc1cc(=O)[nH]c(SCC(=O)N2CCCCC2)n1	0	-1	2	1	8	-17
CCS(=O)(=O)c1ncc(Cl)c(C(=O)Nc2ccc(S(=O)(=O)N3CCC(C)CC3)cc2)n1	-7	-10	-11	13	27	47*
CCCCNC(=O)N(C)c1nncnc1C(=O)NC	0	26*	12	1	-1	9
